{"source": "paper PMC4567957", "about": "(Bioorganic & medicinal chemistry letters, 2015)", "key": {"[1]": {"target": "T1, human ferroportin-GFP (Homo sapiens, UniProt Q9NP59)", "T1 sequence (Q9NP59 1-571)": "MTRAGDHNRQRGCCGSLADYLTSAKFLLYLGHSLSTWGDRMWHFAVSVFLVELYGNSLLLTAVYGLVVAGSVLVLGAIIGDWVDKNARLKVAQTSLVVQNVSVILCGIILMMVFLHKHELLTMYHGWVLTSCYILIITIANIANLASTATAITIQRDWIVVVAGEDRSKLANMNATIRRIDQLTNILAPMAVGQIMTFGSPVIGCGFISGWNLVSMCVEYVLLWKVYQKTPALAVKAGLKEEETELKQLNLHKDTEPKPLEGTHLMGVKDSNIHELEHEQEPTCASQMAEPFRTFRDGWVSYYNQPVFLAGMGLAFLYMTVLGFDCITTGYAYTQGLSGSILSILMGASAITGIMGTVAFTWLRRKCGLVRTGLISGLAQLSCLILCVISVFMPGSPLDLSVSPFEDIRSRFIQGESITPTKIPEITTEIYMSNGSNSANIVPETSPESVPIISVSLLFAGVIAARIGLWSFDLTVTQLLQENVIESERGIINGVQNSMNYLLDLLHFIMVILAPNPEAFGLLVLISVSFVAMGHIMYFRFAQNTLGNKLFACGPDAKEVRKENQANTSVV", "assay": "In vitro ferroportin", "assay_type": "cell-based", "details": "for bioactivity in Fpn degradation assay (in words): result in words, see Table 1; for times less active than mHS5: versus mHS5"}, "[2]": {"assay": "Plasma stability in freshly prepared mouse plasma", "assay_type": "in vitro ADME", "details": "25 μM, 37 °C", "how_it_was_run": "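Test compound, from a 10 mM DMSO stock, spiked into freshly prepared mouse plasma (final 25 μM) and incubated at 37 °C. Aliquots taken at set time points were quenched in DMSO/acetonitrile (1:1) with 0.1% TFA and centrifuged (13000 rpm, 10 min). Supernatants were analysed by triple-quadrupole LC/MS against a peptide internal standard to follow remaining intact peptide over time.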"}, "[3]": {"system": "C57BL/6 mice", "assay_type": "in vivo, mouse", "details": "subcutaneous, 50–200 nmoles, 24h post-injection"}}, "note": "pEC50: −log10 of the molar value. Entries after “also recorded” stand apart in the source; their conditions may differ. Starred links: 1 amine or outer side, 2 acyl side, 3 side chain; linkers in the order of their positions; H or OH if unused. Positions of bridges follow the written chain, without caps; N, C: chain ends. Non-standard residues stand in square brackets, D forms with d. Residues, ends and D or L forms follow the SMILES beside them. *: point of attachment. CH2CONHCH2CH2NHCOCH2 = O=C(C[*:1])NCCNC(=O)C[*:2]; Propanoyl(3,3-Ph2) = O=C(CC(c1ccccc1)c1ccccc1)*; Pyridine(2,6-diCH2) = c1cc(C[*:1])nc(C[*:2])c1; X2 = O=C(CC(c1ccccc1)(c1ccccc1)c1ccccc1)*; Dip = N[C@H](C(=O)O)C(c1ccccc1)c1ccccc1; X1 = CCCCCCCCCCCCCCCC(=O)NCCOCCOCCN*; mXylylene = c1cc(C[*:1])cc(C[*:2])c1; oXylylene = c1ccc(C[*:2])c(C[*:1])c1; NH(CH2CH2O)2CH2CH2NH2 = NCCOCCOCCN*; pXylylene = c1cc(C[*:2])ccc1C[*:1]; Mpa = O=C(O)CCS"}
{"smiles": "CC(=O)N[C@H]1CSCc2cccc(n2)CSC[C@@H](C(N)=O)NC(=O)[C@H](Cc2ccccc2)NC(=O)[C@H](CCCNC(=N)N)NC(=O)[C@H](CS)NC(=O)[C@H](CCCNC(=N)N)NC(=O)[C@@H]2CCCN2C(=O)[C@H](Cc2ccccc2)NC1=O", "note": "[mHS7] (Ac-CFPRCRFC-NH2; linker 1-8 via Pyridine(2,6-diCH2); N-terminus and C-terminus assumed)", "values": [{"measurement": "bioactivity in Fpn degradation assay (in words)", "setting": "[1]", "value": "inactive"}]}
{"smiles": "N=C(N)NCCC[C@@H]1NC(=O)[C@@H](NC(=O)CC(c2ccccc2)(c2ccccc2)c2ccccc2)CSCc2cccc(c2)CSC[C@@H](C(N)=O)NC(=O)[C@H](Cc2ccccc2)NC(=O)[C@H](CCCNC(=N)N)NC(=O)[C@H](CS)NC1=O", "note": "[mHS19] (X2-CRCRFC-NH2; linker 1-6 via mXylylene; C-terminus assumed)", "values": [{"measurement": "pEC50", "setting": "[1]", "value": "~7.00"}, {"measurement": "fold less potent than mHS15", "setting": "[1]; versus mHS15", "value": "approximately 2 ×"}]}
{"smiles": "CC(=O)N[C@@H](CS)C(=O)N[C@@H](Cc1ccccc1)C(=O)N1CCC[C@H]1C(=O)N[C@@H](CCCNC(=N)N)C(=O)N[C@@H](CS)C(=O)N[C@@H](CCCNC(=N)N)C(=O)N[C@@H](Cc1ccccc1)C(=O)N[C@@H](CS)C(N)=O", "note": "[mHS1] (Ac-CFPRCRFC-NH2; N-terminus and C-terminus assumed)", "values": [{"measurement": "pEC50", "setting": "[1]", "value": "< 6.22"}, {"measurement": "time within which degraded in plasma", "setting": "[2]", "value": "≤ 6", "unit": "h"}]}
{"smiles": "N=C(N)NCCC[C@@H]1NC(=O)[C@H](CS)NC(=O)[C@H](CCCNC(=N)N)NC(=O)[C@@H]2CCCN2C(=O)[C@H](C(c2ccccc2)c2ccccc2)NC(=O)CCSCc2cccc(c2)CSC[C@@H](C(=O)NCCOCCOCCN)NC(=O)[C@H](Cc2ccccc2)NC1=O", "note": "[mHS23] ([Mpa][Dip]PRCRFC-{NH(CH2CH2O)2CH2CH2NH2}; linker 1-8 via mXylylene (inferred))", "values": [{"measurement": "times more active than mHS22", "setting": "[1]; versus AcNH-containing mHS22", "value": "approximately 2 times"}]}
{"smiles": "CC(=O)N[C@H]1CSCc2ccc(cc2)CSC[C@@H](C(N)=O)NC(=O)[C@H](Cc2ccccc2)NC(=O)[C@H](CCCNC(=N)N)NC(=O)[C@H](CS)NC(=O)[C@H](CCCNC(=N)N)NC(=O)[C@@H]2CCCN2C(=O)[C@H](Cc2ccccc2)NC1=O", "note": "[mHS4] (Ac-CFPRCRFC-NH2; linker 1-8 via pXylylene (inferred))", "values": [{"measurement": "times less active than mHS5", "setting": "[1]", "value": "approximately 2 times"}]}
{"smiles": "CCCCCCCCCCCCCCCC(=O)NCCOCCOCCNC(=O)[C@@H]1CSCc2cccc(c2)CSC[C@H](NC(=O)CC(c2ccccc2)c2ccccc2)C(=O)N[C@@H](CCCNC(=N)N)C(=O)N[C@@H](CS)C(=O)N[C@@H](CCCNC(=N)N)C(=O)N[C@@H](Cc2ccccc2)C(=O)N1", "note": "[mHS26] ({Propanoyl(3,3-Ph2)}-CRCRFC-X1; linker 1-6 via mXylylene; N-terminus and C-terminus assumed)", "values": [{"measurement": "fold less potent than parental minihepcidin PR73", "setting": "[1]; ratio of EC50 versus PR73", "value": 12.5, "unit": "×"}, {"measurement": "in vivo activity (decrease in serum iron)", "setting": "[3]", "value": "no desired biological effect; also recorded: no in vivo potency"}, {"measurement": "plasma stability compared with PR73", "setting": "[2]", "value": "slightly more resistant to plasma driven degradation"}]}
{"smiles": "CC(=O)N[C@H]1CSCc2ccccc2CSC[C@@H](C(N)=O)NC(=O)[C@H](Cc2ccccc2)NC(=O)[C@H](CCCNC(=N)N)NC(=O)[C@H](CS)NC(=O)[C@H](CCCNC(=N)N)NC(=O)[C@@H]2CCCN2C(=O)[C@H](Cc2ccccc2)NC1=O", "note": "[mHS6] (Ac-CFPRCRFC-NH2; linker 1-8 via oXylylene; N-terminus and C-terminus assumed)", "values": [{"measurement": "times less active than mHS5", "setting": "[1]", "value": "approximately 2 times"}]}
{"smiles": "CC(=O)N[C@H]1CSCc2cccc(c2)CSC[C@@H](C(N)=O)NC(=O)[C@H](Cc2ccccc2)NC(=O)[C@H](CCCNC(=N)N)NC(=O)[C@H](CS)NC(=O)[C@H](CCCNC(=N)N)NC(=O)[C@@H]2CCCN2C(=O)[C@H](C(c2ccccc2)c2ccccc2)NC1=O", "note": "[mHS15] (Ac-C[Dip]PRCRFC-NH2; linker 1-8 via mXylylene; N-terminus and C-terminus assumed)", "values": [{"measurement": "increase in potency (4Phe→Dpa)", "setting": "[1]; mHS5 versus mHS15", "value": 5, "unit": "×"}]}
{"smiles": "CC(=O)N[C@H]1CSCC(=O)NCCNC(=O)CSC[C@@H](C(N)=O)NC(=O)[C@H](Cc2ccccc2)NC(=O)[C@H](CCCNC(=N)N)NC(=O)[C@H](CS)NC(=O)[C@H](CCCNC(=N)N)NC(=O)[C@@H]2CCCN2C(=O)[C@H](Cc2ccccc2)NC1=O", "note": "[mHS2] (Ac-CFPRCRFC-NH2; linker 1-8 via CH2CONHCH2CH2NHCOCH2; N-terminus and C-terminus assumed)", "values": [{"measurement": "bioactivity in Fpn degradation assay (in words)", "setting": "[1]", "value": "inactive"}]}
{"smiles": "CCCCCCCCCCCCCCCCNC(=O)CN(CC(N)=O)C(=O)CCCCCNC(=O)[C@@H]1CSCc2cccc(c2)CSC[C@H](NC(C)=O)C(=O)N[C@@H](C(c2ccccc2)c2ccccc2)C(=O)N2CCC[C@H]2C(=O)N[C@@H](CCCNC(=N)N)C(=O)N[C@@H](CS)C(=O)N[C@@H](CCCNC(=N)N)C(=O)N[C@@H](Cc2ccccc2)C(=O)N1", "note": "[mHS17]", "values": [{"measurement": "in vivo activity (decrease in serum iron)", "setting": "[3]", "value": "no desired biological effect; also recorded: no in vivo potency"}]}
